ChEMBL document CHEMBL1147186, “Dibenzothiazoles as novel amyloid-imaging agents” (Bioorg Med Chem, 2007)

Legend:
[1] = molecular target: Amyloid-beta precursor protein (Homo sapiens, UniProt P05067); assay: Displacement of [3H]PIB from beta amyloid in brain homogenate from Alzheimer's patient; type: tissue-based
How it was run: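 Competition binding against [3H]PIB (0.05 nM final) in postmortem AD gray-matter homogenate prepared in PBS pH 7.4. Inhibitors at 10^-5 to 10^-12 mol/L (PBS, under 1% DMSO), incubated 37 °C for 1 h. Bound radioligand was collected by GF/B vacuum filtration, washed three times with PBS and scintillation-counted. Nonspecific binding was defined with 10 µM PIB. Ki was obtained by nonlinear regression.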

[2] = Partition coefficient, log P of the compound; type: physicochemical; details: octanol/water
How it was run: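 Shake-flask logP using the [125I] radioligand (RCP >98%) in n-octanol and 0.1 M phosphate buffer pH 7.4. Mixture vortexed 3 min at room temperature and centrifuged 3500 rpm for 5 min. Both phases were weighed and counted; logP is log of the cpm/g octanol to cpm/g buffer ratio. The octanol phase was repartitioned until values were consistent; done in triplicate.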

Brain [3] = assay: Biodistribution in Swiss-Webster mouse brain at 0.185 MBq, iv after 60 mins; type: ADME, organism-based; details: in vivo, 1 h
How it was run: (§1)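 Radioiodinated tracer in saline/ethylene glycol/ethanol/HCl vehicle, single tail-vein injection under anesthesia into 2-month-old Swiss-Webster mice (n = 3 per time point). Animals killed by heart puncture at 2, 30 and 60 min; brain removed, weighed and gamma-counted. Uptake expressed as % injected dose per gram.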

Brain [4] = assay: Biodistribution in Swiss-Webster mouse brain at 0.185 MBq, iv after 2 mins; type: ADME, organism-based; details: in vivo; how it was run: as §1
Brain [5] = assay: Biodistribution in Swiss-Webster mouse brain at 0.185 MBq, iv after 30 mins; type: ADME, organism-based; details: in vivo, 0.5 h; how it was run: as §1

Sequence of Amyloid-beta precursor protein (P05067 whole entry): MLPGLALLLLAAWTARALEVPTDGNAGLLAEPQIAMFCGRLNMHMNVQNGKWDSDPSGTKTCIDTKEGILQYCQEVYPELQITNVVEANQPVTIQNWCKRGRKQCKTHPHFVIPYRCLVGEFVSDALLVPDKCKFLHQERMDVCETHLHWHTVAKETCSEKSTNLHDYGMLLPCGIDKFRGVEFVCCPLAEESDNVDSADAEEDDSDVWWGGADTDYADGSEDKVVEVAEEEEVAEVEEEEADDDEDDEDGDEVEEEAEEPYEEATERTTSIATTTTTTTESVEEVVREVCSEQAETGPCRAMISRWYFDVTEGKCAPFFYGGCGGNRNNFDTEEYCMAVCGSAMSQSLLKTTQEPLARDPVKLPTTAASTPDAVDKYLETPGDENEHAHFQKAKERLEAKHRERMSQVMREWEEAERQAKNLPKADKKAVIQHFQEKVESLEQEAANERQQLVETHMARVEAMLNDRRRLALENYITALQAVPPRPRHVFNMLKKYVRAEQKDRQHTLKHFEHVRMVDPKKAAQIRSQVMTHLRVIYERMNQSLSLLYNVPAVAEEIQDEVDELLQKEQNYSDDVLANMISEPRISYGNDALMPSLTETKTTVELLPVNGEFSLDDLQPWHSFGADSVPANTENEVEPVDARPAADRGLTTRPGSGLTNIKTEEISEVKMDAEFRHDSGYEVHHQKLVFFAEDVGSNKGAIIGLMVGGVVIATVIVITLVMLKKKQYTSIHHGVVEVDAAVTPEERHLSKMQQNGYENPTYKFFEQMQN

Row | Structure (SMILES) | Ki [1] | other results
1 | Nc1ccc(-c2nc3ccc(-c4nc5ccc(F)cc5s4)cc3s2)cc1 | 0.036 µM | 
2 | CNc1ccc(-c2nc3ccc(-c4nc5ccc(Cl)cc5s4)cc3s2)cc1 | 0.0068 µM | 
3 | CN(C)c1ccc(-c2nc3ccc(-c4nc5ccc(F)cc5s4)cc3s2)cc1 | 0.023 µM | 
4 | Nc1ccc(-c2nc3ccc(-c4nc5ccccc5s4)cc3s2)cc1[125I] |  | Drug uptake (Brain [3]): 0.43 % ID/g; Drug uptake (Brain [4]): 3.71 % ID/g; Drug uptake (Brain [5]): 0.78 % ID/g; logP [2]: 2.7
5 | Nc1ccc(-c2nc3ccc(-c4nc5ccccc5s4)cc3s2)cc1 | 0.025 µM | 

Now from value to molecule, other results behind:

Row | Ki [1] | Structure (SMILES) | other results
6 | 0.021 µM | Nc1ccc(-c2nc3ccc(-c4nc5ccccc5s4)cc3s2)cc1I | logP [2]: 2.7
7 | 0.034 µM | Nc1ccc(-c2nc3ccc(-c4nc5ccc(Cl)cc5s4)cc3s2)cc1 | 
8 | 0.022 µM | CNc1ccc(-c2nc3ccc(-c4nc5ccccc5s4)cc3s2)cc1 | 
9 | 0.027 µM | CNc1ccc(-c2nc3ccc(-c4nc5ccc(F)cc5s4)cc3s2)cc1 | 
10 | 0.025 µM | COc1ccc2nc(-c3ccc4nc(-c5ccc(N)cc5)sc4c3)sc2c1 | 
